# Results from different studies.
# Lines come from different studies, so protocols differ.
# OPRK1: Kappa-type opioid receptor (OPRK1, Homo sapiens, UniProt P41145)
# PPO3: PPO3 (Agaricus bisporus, UniProt C7FF04)
# SIGMAR1: Sigma non-opioid intracellular receptor 1 (SIGMAR1, Homo sapiens, UniProt Q99720)
SMILES,target,test,conditions,Ki [µM]
CNC(=O)[C@@]12C[C@@H]1[C@@H](n1cnc3c(NC4CC4c4ccccc4)nc(C#Cc4ccccc4)nc31)[C@H](O)[C@@H]2O (mixture of isomers),OPRK1,cell-free assay,,> 10
Nc1nc(N)c(N=Nc2ccc([N+](=O)[O-])cc2)c(N)n1,PPO3,"enzyme activity, inhibitor",,4.62
CCOC(=O)[C@H](CCSC)NC(=O)c1ccc(C2CC2)c(Cc2ccc(F)cc2)n1,"Cannabinoid receptor 1 (CNR1, Homo sapiens, UniProt P21554)","ligand displacement, radioligand",cell membranes,0.07
CNC(=O)[C@@]12C[C@@H]1[C@@H](n1cnc3c(NC)nc(C#Cc4ccc(Cl)s4)nc31)[C@H](O)[C@@H]2O,OPRK1,cell-free assay,,> 10
CCCn1nc(C(=O)N2CCCCC2)c2c1CCC(Nc1ccc(N3CCCCC3)cc1)C2 (stereo not drawn),SIGMAR1,"ligand displacement, radioligand",,> 10
COc1ccccc1Oc1c(NS(=O)(=O)c2ccc(C(C)(C)C)cc2)nc(-c2ncccn2)nc1OCCO,"Hepatic sodium/bile acid cotransporter (SLC10A1, Homo sapiens, UniProt Q14973)","transporter uptake, inhibitor",,145
CCNc1nc(C#Cc2ccccc2)nc2c1ncn2[C@H]1[C@H](O)[C@H](O)[C@@H]2C[C@@H]21,OPRK1,cell-free assay,,> 10
CCCCN1CCC(COC(=O)c2ccc(N)c(OCF)c2)CC1,"Histamine H4 receptor (HRH4, Homo sapiens, UniProt Q9H3N8)","cell-free assay, radioligand",,> 10
COc1ccc2c(ccn2CCCCN2CCc3cc(OC)c(OC)cc3C2)c1,SIGMAR1,"ligand displacement, radioligand",cell membranes,0.45
N=C(N)N1CCC[C@H]1c1nc(-c2ccc(CCC3CCCCC3)c(C(F)(F)F)c2)no1,"Sphingosine kinase 1 (SPHK1, Homo sapiens, UniProt Q9NYA1)","enzyme activity, inhibitor",,18
CNC(=O)[C@@]12C[C@@H]1[C@@H](n1cnc3c(NCCCO)nc(C#Cc4ccc(Cl)s4)nc31)[C@H](O)[C@@H]2O,OPRK1,cell-free assay,,> 10
Cc1ccc(CN(C)CC(=O)N2CCCN(Cc3ccc(Cl)cc3)CC2)c(Cl)c1,OPRK1,cell-free assay,,7.59
Nc1nc(N)c(N=Nc2ccccc2[N+](=O)[O-])c(N)n1,PPO3,"enzyme activity, inhibitor",,5.66
CNc1nc(C#Cc2ccc(Cl)s2)nc2c1ncn2[C@H]1[C@H](O)[C@H](O)[C@]2(C(=O)O)C[C@H]12,OPRK1,cell-free assay,,> 10
CCCn1nc(C(=O)N2CCCCC2)c2c1CCC(NCC1CCOCC1)C2 (stereo not drawn),SIGMAR1,"ligand displacement, radioligand",,> 10
Cn1cc(-c2ccncc2)c(-c2ccc(OCc3ccc4ccccc4n3)cc2)n1,"Vesicular acetylcholine transporter (SLC18A3, Homo sapiens, UniProt Q16572)","ligand displacement, radioligand",,> 1
Cc1nc2n(c(=O)c1CCN1CCC(C(=O)c3ccc(F)cc3)CC1)CCCC2,"5-hydroxytryptamine receptor 2A (HTR2A, Homo sapiens, UniProt P28223)","ligand displacement, radioligand",cell membranes,0.00302
CCCn1nc(C(=O)N2CCCCC2)c2c1CCC(NCCCN1CCCC1=O)C2 (stereo not drawn),SIGMAR1,"ligand displacement, radioligand",,> 10
